MC4R antag cAMP = blocks human MC4R cAMP signaling; P32245; MC4R-expressing cells, MTII-stimulated cAMP, LANCE TR-FRET; inhibition, % at 6.5 µM; 360,000 tested, 0.48% active;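 active = inhibition above its plate's cutoff, the mean of tested wells on that plate plus 3 SD, cut at about 29% in these data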;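 also: 0% = Melanotan II alone and 100% = Melanotan II plus saturating MCL0020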
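Material: U2OS-MC4R stable cell line | Reagent: Melanotan II challenge after compound preincubation | Doses: One concentration, 6.5 µM nominal | Incubation: 30-min compound preincubation, 1-h Melanotan II challenge, 1-h detection, room temperature | Signal: TR-FRET cAMP assay | Replicates: One well per compound, no replicates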
PfG6PD inh = PfG6PD (Plasmodium falciparum) enzyme inhibition; inhibition, % at 20 µM; AID 504690; 350,000 tested, 0.78% active; PfGluPho enzyme, NADPH resazurin-diaphorase fluorescence;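 active = inhibition reaching at least a set limit at 20 µM in the primary screen, cut at about 59% in these data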;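 also: 0% = DMSO wells with substrate and 100% = DMSO wells lacking glucose-6-phosphate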
ABHD5 PLIN5 PPI = ABHD5-PLIN5 protein interaction inhibition. Q00G26+Q8WTS1. 360,000 tested, 0.78% active. Split G. princeps luciferase complementation, luminescence, 4 h. inhibition, % at 4 µM. AID 602281;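 active = inhibition above the mean inhibition across every tested compound plus 3 SD, cut at about 22% in these data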;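 also: 0% = DMSO only wells and the 100% control is not disclosed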
MC4R ag barr = agonists of human melanocortin 4 receptor (MC4R) beta-arrestin; AID 540308; activation, % at 8.9 µM; U2OS MC4R beta-arrestin complementation, luminescence; percent of melanotan II response, DMSO zero; 360,000 tested, 0.98% active; P32245;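 active = activation above a per-plate cutoff, the mean activation of sample wells on that plate plus 3 SD, cut at about 8% in these data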
B2AR ag = activates human beta-2 adrenergic receptor causing internalization; Am2.2-beta2AR cells, FAP receptor internalization, flow cytometry; 340,000 tested, 0.43% active; response, % (no concentration beside the values);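 active = response above a set limit, near 3 SD of response in nonfluorescent compounds, cut at about 42% in these data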
ABHD5-PLIN5 conf = ABHD5-PLIN5 interaction inhibition, confirmed; shares compounds with ABHD5 PLIN5 PPI; biochemical ABHD5-PLIN5 interaction, luminescence; inhibition, % at 4 µM; 2,200 tested, 67% active; AID 651612; in the data active = inhibition above about 23%;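 also: 0% = DMSO vehicle wells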
HNF4 counter = active in HNF4 split-luciferase counter-screen for ABHD5-PLIN5 inhibitors | inhibition, % at 4 µM | shares compounds with ABHD5 PLIN5 PPI | HNF4 dimerization, luminescence, biochemical | 2,200 tested, 77% active | AID 651674;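 active = mean inhibition across replicate wells exceeding the computed hit threshold, cut at about 13% in these data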;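 also: light from luciferase halves that rejoin when HNF4 fusion proteins dimerize; 0% = DMSO only wells and the 100% control is not given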
Target sequence (P41235 whole entry, looked up, the tested form may be a part): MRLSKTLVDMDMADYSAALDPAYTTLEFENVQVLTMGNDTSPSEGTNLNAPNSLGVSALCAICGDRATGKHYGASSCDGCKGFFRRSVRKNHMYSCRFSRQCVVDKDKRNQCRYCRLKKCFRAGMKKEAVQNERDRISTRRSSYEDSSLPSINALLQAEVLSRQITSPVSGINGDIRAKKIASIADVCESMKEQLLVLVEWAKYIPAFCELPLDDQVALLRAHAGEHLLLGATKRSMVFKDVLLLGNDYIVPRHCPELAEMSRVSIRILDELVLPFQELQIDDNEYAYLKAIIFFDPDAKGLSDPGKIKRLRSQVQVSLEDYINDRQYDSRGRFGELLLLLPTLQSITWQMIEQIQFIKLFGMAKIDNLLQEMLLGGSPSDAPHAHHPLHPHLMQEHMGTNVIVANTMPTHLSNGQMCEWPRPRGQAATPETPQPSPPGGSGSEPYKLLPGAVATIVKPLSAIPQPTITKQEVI
Numbers without * were called inactive; . = no result given. Rows were chosen to be rich in hits. Some 3% of all compounds tested hit in one or more screens of this group.

SMILES	MC4R antag cAMP	PfG6PD inh	ABHD5 PLIN5 PPI	MC4R ag barr	B2AR ag	ABHD5-PLIN5 conf	HNF4 counter
O=C(C(=O)N1CCN(c2ccc(F)cc2)CC1)c1c[nH]c2ccccc12	-3.0	-5.3	-5.8	-1.8	-1.6	.	.
O=C(N/N=C/c1ccc2c(c1)OCO2)c1sc2cc(Cl)ccc2c1Cl	-3.0	-8.1	0.2	-0.4	-4.9	.	.
COc1cc(OC)cc(-c2c(C#Cc3ccsc3)c3cc(-c4ccc5c(c4)OCO5)ccc3n2C)c1	3.9	-13.8	97.8*	0.4	-2.5	5.7	1.2
CCOC(=O)c1cc2c(=O)n3ccccc3nc2n(Cc2ccco2)c1=NC(=O)c1ccccc1OC	2.8	6.8	44.3*	1.6	14.4	20.3	73.3*
O=C(NCc1ccccn1)c1cccc(S(=O)(=O)Nc2ccccc2Cl)c1	1.0	-7.0	-4.2	-0.6	3.5	.	.
CC(C)OCCCn1c(=NC(=O)c2ccncc2)c(C#N)cc2c(=O)n3ccccc3nc21	10.0	-7.9	0.7	0.0	13.1	.	.
CC1CCC(C(=O)NNC(=O)c2cc(-c3ccco3)[nH]n2)CC1 (configuration not stated)	25.5	2.2	27.0*	1.9	4.4	3.1	0.7
CCN(CC)C(=O)N1CCN(C)CC1	5.1	-7.7	38.2*	-1.4	3.2	79.8*	37.4*
O=C(O)C1C2CCC(O2)C1C(=O)Nc1cccc(Cl)c1 (configuration not stated)	-3.9	-2.3	3.8	-0.6	-0.5	.	.
C=CCOC(=O)C(=O)/C=C/c1ccc2c(c1)Cc1ccccc1-2	9.2	4.1	35.3*	-2.2	5.6	77.3*	71.3*
COc1ccc(OC(=O)c2cccc([N+](=O)[O-])c2)c(C(=O)/C=C/c2cccs2)c1	7.2	14.8	41.7*	-1.3	19.7	56.7*	52.6*
O=C1NC(=O)/C(=C/c2ccc(N3CCOCC3)o2)N1	-1.8	6.7	28.5*	-0.9	1.5	26.5*	47.4*
O=C(CC(Nc1cccc(Cl)c1Cl)C(=O)O)c1ccccc1 (configuration not stated)	16.1	-0.8	85.5*	-1.0	-1.4	14.7	73.1*
CCOc1ccccc1NC(=O)c1oc2ccccc2c1NC(=O)C1CC1	6.2	12.2	-1.0	-2.5	-0.4	.	.
COCCN(C(=S)Nc1c(C)cccc1C)C(C)c1ccco1 (configuration not stated)	17.5	10.7	-1.1	0.2	6.7	.	.
COc1ccc(C(=O)Oc2cc(C)c(CN3CCOCC3)cc2C)cc1OC	4.4	-8.9	7.7	-1.5	2.2	.	.
CN(C)c1ccc(CNc2ccc3c(c2)ncn3C(C)(C)C)cc1	3.3	18.4	3.2	2.7	-2.5	.	.
O=C(CC(Nc1ccccc1Cl)C(=O)O)c1ccccc1 (configuration not stated)	4.6	16.2	82.6*	-2.1	12.8	29.1*	96.6*
CCOC(=O)N1CCN(C(=O)C2CCN(C(=O)c3ccc(C(C)(C)C)cc3)CC2)CC1	-6.1	-9.3	-0.2	-1.0	2.1	.	.
CCc1cccc(CC)c1NC(=O)COC(=O)c1cccc(S(=O)(=O)N2CCc3ccccc3C2)c1	20.4	-5.7	2.9	-0.3	-1.5	.	.
CN(CC(=O)N1CCCC1)S(=O)(=O)c1ccc(Cl)cc1	8.9	-4.2	27.1*	-0.9	-3.5	5.0	3.2
CC(OC(=O)CC1CCCC1)C(=O)Nc1ccc(Cl)cn1 (configuration not stated)	4.1	4.3	0.9	-0.6	-8.6	.	.
CC(C)(COC(=O)c1ccccc1)N1CC2CCC(C1)O2	5.8	-14.2	3.1	-0.5	-3.4	.	.
CCOc1ccc2cc(/C=C/C(=O)c3ccco3)c(Cl)nc2c1	15.3	9.4	25.3*	-2.3	-5.6	71.4*	56.1*
O=C(CCCN1C(=O)S/C(=C\C=C\c2ccccc2)C1=O)Nc1ccc(C(=O)O)cc1	24.4	-11.0	34.2*	1.0	-0.4	19.0	19.5*
SMILES	MC4R antag cAMP	PfG6PD inh	ABHD5 PLIN5 PPI	MC4R ag barr	B2AR ag	ABHD5-PLIN5 conf	HNF4 counter
O=C1C=C(N2CCOCC2)CCC1	2.9	-10.7	26.9*	1.1	-1.1	3.6	3.5
COc1ccccc1-c1ccc(/C=C2\C=CC(=O)O2)o1	-3.3	11.5	14.4	-2.5	1.4	.	.
COCCCNC(=O)c1ccc2c3c(onc13)-c1ccccc1C2=O	-8.5	16.4	-11.2	-0.6	23.2	.	.
Cc1ccc(NC(=O)CSc2nnc(-c3cnccn3)n2Cc2ccco2)cc1	0.3	-21.2	8.2	-1.6	4.2	.	.
Cc1ccc2nc(-c3ccc(NC(=O)CN4CCN(C(=O)c5ccco5)CC4)cc3)sc2c1	20.1	0.5	27.3*	1.9	8.8	20.4	6.6
O=C(CSc1nc(-c2ccccc2)cs1)Nc1ccccc1[N+](=O)[O-]	3.1	31.6	-2.0	-0.6	0.2	.	.
Cc1cc(N2CCOCC2)ccc1/C=C\[N+](=O)[O-]	2.9	13.6	77.0*	-2.8	42.5*	97.2*	98.6*
O=C(O)c1cccc(-n2sc3ccccc3c2=O)c1	13.7	114.2*	109.3*	-3.1	-0.5	97.3*	119.5*
CC(C)N1CCN(Cc2ccc(-c3ccccc3Cl)o2)CC1CCO (configuration not stated)	13.9	3.4	1.3	-0.9	3.5	.	.
Cc1ccc(C(=O)/C=C/C(=O)O)cc1	-0.7	9.3	93.4*	5.5	5.0	95.3*	105.9*
CC(=O)Nc1ccc(NC(=O)COC(=O)/C(=C/c2ccccc2)n2nnnc2C)cc1	19.3	-11.9	40.2*	0.0	10.3	52.4*	51.0*
COc1cc(C(=O)/C=C/c2cccnc2)ccc1O	-11.2	5.2	24.2*	0.6	21.8	60.8*	54.8*
Cc1nc(Nc2ccc(C(=O)O)cc2)nc(Nc2ccc(C(=O)O)cc2)c1[N+](=O)[O-]	12.1	28.3	0.6	-4.7	-4.3	.	.
COc1cc([N+](=O)[O-])ccc1NC(=O)COC(=O)c1c[nH]c(=O)[nH]c1=O	4.4	17.4	-0.3	-2.2	3.0	.	.
CCN(Cc1nc(-c2ccc(C)cc2)no1)C(=O)c1ccco1	21.6	-18.9	0.4	0.4	2.1	.	.
Cc1ccc(-c2nc3cnccn3c2Nc2ccccc2)o1	0.9	43.6	24.9*	-1.6	-12.3	39.4*	84.0*
C#CCN(C[C@@H]1[C@@H](OC(=O)NCc2ccc(OC)c(OC)c2)[C@@H](OC(=O)NCc2ccc(OC)c(OC)c2)CN(C(=O)OC(C)C)N1C(=O)OC(C)C)S(=O)(=O)c1ccc(C)cc1	-1.2	25.4	7.4	1.0	.	.	.
O=C(Nc1ccccc1N1CCCC1)C1CCCO1 (configuration not stated)	3.5	-0.8	-4.0	-1.2	2.9	.	.
CC1CN(Cc2c(O)ccc3c2oc(=O)c2ccccc23)CC(C)O1 (configuration not stated)	-3.9	30.7	48.6*	1.8	11.0	71.6*	44.2*

Screening data as filed in PubChem.
